# In ChEMBL document CHEMBL1142894, “Preparation of 5-aryl-3-alkylthio-l,2,4-triazoles and corresponding sulfones with antiinflammatory-analgesic activity” (Bioorg Med Chem, 2007):
# Active and inactive are the calls of the source. No cut-off for these calls is given here.
# Columns and labels:
# [1] = system: Mus musculus; assay: Analgesic activity against p-benzoquinone-induced abdominal constriction in Swiss albino mouse assessed as number of writhings at 200 mg/kg, po; format: functional, Abdomen
# Procedure, shortened: (§1)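 Test samples given orally in 0.5% CMC; vehicle to controls. 60 min later, 2.5% (v/v) p-benzoquinone in distilled water, 0.1 ml/10 g, given i.p. Mice housed singly; writhes counted for 15 min starting 5 min after injection. Activity is % change from vehicle controls. n = 6; mean ± SEM.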
# [2] = system: Mus musculus; assay: Antiinflammatory activity against carrageenan-induced paw edema in Swiss albino mouse assessed as swelling thickness at 50 mg/kg, po after 90 mins; format: functional
# Procedure, shortened: (§2)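 Oral dosing in 0.5% CMC; vehicle to controls. Then carrageenan (0.5 mg/25 ll, freshly suspended in 154 mM saline) injected into the right hind paw subplantar tissue; saline into the left paw. Right-left footpad thickness difference measured by dial gauge calliper every 90 min over 6 h. Inhibition % is relative to vehicle control. n = 6; mean ± SEM.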
# [3] = system: Mus musculus; assay: Antiinflammatory activity against carrageenan-induced paw edema in Swiss albino mouse assessed as swelling thickness at 25 mg/kg, po after 90 mins; format: functional; procedure, shortened: as §2
# [4] = system: Mus musculus; assay: Antiinflammatory activity against carrageenan-induced paw edema in Swiss albino mouse assessed as swelling thickness at 25 mg/kg, po after 360 mins; format: functional; procedure, shortened: as §2
# [5] = system: Mus musculus; assay: Antiinflammatory activity against carrageenan-induced paw edema in Swiss albino mouse assessed as swelling thickness at 200 mg/kg, po after 360 mins; format: functional; procedure, shortened: as §2
# [6] = system: Mus musculus; assay: Inhibition of p-benzoquinone-induced writhing in Swiss albino mouse at 25 mg/kg, po relative to control; format: functional
# Procedure, shortened: (§3)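 Mice, n = 6 per group, dosed orally with a suspension in 0.5% sodium CMC. 60 min later, 0.1 ml/10 g of 2.5% […] p-benzoquinone in distilled water given ip. Abdominal writhes counted per animal for 15 min, starting 5 min after injection. Expressed as % change in mean writhing count versus vehicle controls.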
# [7] = system: Mus musculus; assay: Antiinflammatory activity against carrageenan-induced paw edema in Swiss albino mouse assessed as swelling thickness at 50 mg/kg, po after 270 mins; format: functional; procedure, shortened: as §2
# [8] = system: Mus musculus; assay: Analgesic activity against p-benzoquinone-induced abdominal constriction in Swiss albino mouse assessed as number of writhings at 100 mg/kg, po; format: functional, Abdomen; procedure, shortened: as §1
# [9] = system: Mus musculus; assay: Inhibition of carrageenan-induced paw edema in Swiss albino mouse at 200 mg/kg, po after 90 mins relative to control; format: functional; conditions: 1.5 h; procedure, shortened: as §2
# [10] = system: Mus musculus; assay: Inhibition of carrageenan-induced paw edema in Swiss albino mouse at 50 mg/kg, po after 270 mins relative to control; format: functional; conditions: 4.5 h
# Procedure, shortened: (§4)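 Mice, n = 6 per group. Test agent given orally as a suspension in 0.5% sodium CMC in distilled water; controls received vehicle only. Afterwards, 0.5 mg/25 ll carrageenan in saline (154 mM NaCl) injected subplantar into the right hind paw, saline into the left. Right-minus-left footpad thickness measured by dial gauge caliper every 90 min for 6 h. Inhibition is relative to vehicle-control group means.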
# [11] = system: Mus musculus; assay: Antiinflammatory activity against carrageenan-induced paw edema in Swiss albino mouse assessed as swelling thickness at 25 mg/kg, po after 180 mins; format: functional; procedure, shortened: as §2
# [12] = system: Mus musculus; assay: Gastric-ulcerogenic effect in Swiss albino mouse assessed as lesions at 25 mg/kg, po; format: functional, organism-based; design: dose 25 mg/kg
# Procedure, shortened: (§5)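 Mice killed under deep ether anesthesia 3 h after the writhing test; the oral dose in 0.5% CMC was the one used in that test. Stomachs removed, opened along the great curvature and examined under a dissecting microscope for lesions or bleeding. Reported as ratio of ulceration; n = 6.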
# [13] = system: Mus musculus; assay: Analgesic activity against p-benzoquinone-induced abdominal constriction in Swiss albino mouse assessed as number of writhings at 50 mg/kg, po; format: functional, Abdomen; procedure, shortened: as §1
# [14] = system: Mus musculus; assay: Inhibition of carrageenan-induced paw edema in Swiss albino mouse at 100 mg/kg, po after 360 mins relative to control; format: functional; conditions: 6 h; procedure, shortened: as §2
# [15] = system: Mus musculus; assay: Antiinflammatory activity against carrageenan-induced paw edema in Swiss albino mouse assessed as swelling thickness at 100 mg/kg, po after 270 mins; format: functional; procedure, shortened: as §2
# [16] = system: Mus musculus; assay: Acute toxicity in Swiss albino mouse assessed as lethal effect at 200 mg/kg/day, po after 72 hrs; format: organism-based; design: route oral; conditions: in vivo
# Procedure, shortened: (§6)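 Oral single dose suspended in 0.5% carboxymethylcellulose, given after a 24 h fast; food and water returned 1 h after dosing. Vehicle-only controls. Mice observed at 1 h, then once daily for 72 h, for toxic signs and mortality.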
# [17] = system: Mus musculus; assay: Inhibition of carrageenan-induced paw edema in Swiss albino mouse at 50 mg/kg, po after 180 mins relative to control; format: functional; conditions: 3 h; procedure, shortened: as §2
# [18] = system: Mus musculus; assay: Acute toxicity in Swiss albino mouse assessed as lethal effect at 25 mg/kg/day, po after 72 hrs; format: organism-based; design: route oral; conditions: in vivo; procedure, shortened: as §6
# [19] = system: Mus musculus; assay: Antiinflammatory activity in Swiss albino mouse assessed as inhibition of carrageenan-induced paw edema at 50 mg/kg, po; format: functional
# [20] = system: Mus musculus; assay: Inhibition of p-benzoquinone-induced writhing in Swiss albino mouse at 100 mg/kg, po relative to control; format: functional; procedure, shortened: as §3
# [21] = system: Mus musculus; assay: Antiinflammatory activity against carrageenan-induced paw edema in Swiss albino mouse assessed as swelling thickness at 200 mg/kg, po after 270 mins; format: functional; procedure, shortened: as §2
# [22] = system: Mus musculus; assay: Antiinflammatory activity against carrageenan-induced paw edema in Swiss albino mouse assessed as swelling thickness at 100 mg/kg, po after 360 mins; format: functional; procedure, shortened: as §2
# [23] = system: Mus musculus; assay: Inhibition of carrageenan-induced paw edema in Swiss albino mouse at 25 mg/kg, po after 90 mins relative to control; format: functional; conditions: 1.5 h; procedure, shortened: as §2
# [24] = system: Mus musculus; assay: Inhibition of carrageenan-induced paw edema in Swiss albino mouse at 200 mg/kg, po after 180 mins relative to control; format: functional; conditions: 3 h; procedure, shortened: as §2
# [25] = system: Mus musculus; assay: Inhibition of carrageenan-induced paw edema in Swiss albino mouse at 200 mg/kg, po after 270 mins relative to control; format: functional; conditions: 4.5 h; procedure, shortened: as §2
# [26] = system: Mus musculus; assay: Inhibition of carrageenan-induced paw edema in Swiss albino mouse at 50 mg/kg, po after 360 mins relative to control; format: functional; conditions: 6 h; procedure, shortened: as §4
# [27] = system: Mus musculus; assay: Antiinflammatory activity against carrageenan-induced paw edema in Swiss albino mouse assessed as swelling thickness at 200 mg/kg, po after 90 mins; format: functional; procedure, shortened: as §2
# [28] = system: Mus musculus; assay: Inhibition of carrageenan-induced paw edema in Swiss albino mouse at 100 mg/kg, po after 270 mins relative to control; format: functional; conditions: 4.5 h; procedure, shortened: as §2
# [29] = system: Mus musculus; assay: Antiinflammatory activity against carrageenan-induced paw edema in Swiss albino mouse assessed as swelling thickness at 200 mg/kg, po after 180 mins; format: functional; procedure, shortened: as §2
# [30] = system: Mus musculus; assay: Gastric-ulcerogenic effect in Swiss albino mouse assessed as lesions at 100 mg/kg, po; format: functional, organism-based; design: dose 100 mg/kg; procedure, shortened: as §5
# [31] = system: Mus musculus; assay: Antiinflammatory activity against carrageenan-induced paw edema in Swiss albino mouse assessed as swelling thickness at 100 mg/kg, po after 180 mins; format: functional; procedure, shortened: as §2
# [32] = system: Mus musculus; assay: Antiinflammatory activity against carrageenan-induced paw edema in Swiss albino mouse assessed as swelling thickness at 50 mg/kg, po after 180 mins; format: functional; procedure, shortened: as §2
# [33] = system: Mus musculus; assay: Antiinflammatory activity against carrageenan-induced paw edema in Swiss albino mouse assessed as swelling thickness at 50 mg/kg, po after 360 mins; format: functional; procedure, shortened: as §2
# [34] = system: Mus musculus; assay: Inhibition of carrageenan-induced paw edema in Swiss albino mouse at 50 mg/kg, po after 90 mins relative to control; format: functional; conditions: 1.5 h; procedure, shortened: as §4
# [35] = system: Mus musculus; assay: Inhibition of p-benzoquinone-induced writhing in Swiss albino mouse at 200 mg/kg, po relative to control; format: functional; procedure, shortened: as §3
# [36] = system: Mus musculus; assay: Gastric-ulcerogenic effect in Swiss albino mouse assessed as lesions at 50 mg/kg, po; format: functional, organism-based; design: dose 50 mg/kg; procedure, shortened: as §5
# [37] = system: Mus musculus; assay: Acute toxicity in Swiss albino mouse assessed as lethal effect at 50 mg/kg/day, po after 72 hrs; format: organism-based; design: route oral; conditions: in vivo; procedure, shortened: as §6
# [38] = system: Mus musculus; assay: Analgesic activity against p-benzoquinone-induced abdominal constriction in Swiss albino mouse assessed as number of writhings at 25 mg/kg, po; format: functional, Abdomen; procedure, shortened: as §1
# [39] = system: Mus musculus; assay: Antiinflammatory activity against carrageenan-induced paw edema in Swiss albino mouse assessed as swelling thickness at 25 mg/kg, po after 270 mins; format: functional; procedure, shortened: as §2
# [40] = system: Mus musculus; assay: Inhibition of carrageenan-induced paw edema in Swiss albino mouse at 200 mg/kg, po after 360 mins relative to control; format: functional; conditions: 6 h; procedure, shortened: as §2
# [41] = system: Mus musculus; assay: Inhibition of p-benzoquinone-induced writhing in Swiss albino mouse at 50 mg/kg, po relative to control; format: functional; procedure, shortened: as §3
# [42] = system: Mus musculus; assay: Inhibition of carrageenan-induced paw edema in Swiss albino mouse at 25 mg/kg, po after 180 mins relative to control; format: functional; conditions: 3 h; procedure, shortened: as §2
# [43] = system: Mus musculus; assay: Acute toxicity in Swiss albino mouse assessed as lethal effect at 100 mg/kg/day, po after 72 hrs; format: organism-based; design: route oral; conditions: in vivo; procedure, shortened: as §6
# [44] = system: Mus musculus; assay: Antiinflammatory activity against carrageenan-induced paw edema in Swiss albino mouse assessed as swelling thickness at 100 mg/kg, po after 90 mins; format: functional; procedure, shortened: as §2
# [45] = system: Mus musculus; assay: Inhibition of carrageenan-induced paw edema in Swiss albino mouse at 25 mg/kg, po after 360 mins relative to control; format: functional; conditions: 6 h; procedure, shortened: as §2
# [46] = system: Mus musculus; assay: Inhibition of carrageenan-induced paw edema in Swiss albino mouse at 25 mg/kg, po after 270 mins relative to control; format: functional; conditions: 4.5 h; procedure, shortened: as §2
# [47] = system: Mus musculus; assay: Inhibition of carrageenan-induced paw edema in Swiss albino mouse at 100 mg/kg, po after 90 mins relative to control; format: functional; conditions: 1.5 h; procedure, shortened: as §2
# [48] = system: Mus musculus; assay: Inhibition of carrageenan-induced paw edema in Swiss albino mouse at 100 mg/kg, po after 180 mins relative to control; format: functional; conditions: 3 h; procedure, shortened: as §2
structure (smiles),measurement,setting,value
CCS(=O)(=O)c1nc(-c2ccc(Cl)cc2)n[nH]1,Activity,[1],44.1
same,Activity,[2],35.4 10^-2mm
same,Activity,[3],45.8 10^-2mm
same,Activity,[4],61.2 10^-2mm
same,Activity,[5],58.4 10^-2mm
same,inhibition in vivo at 25 mg/kg,[6],26.5%
same,Activity,[7],37.2 10^-2mm
same,Activity,[8],20.4
same,inhibition in vivo at 200 mg/kg,[9],14.5%
same,inhibition in vivo at 50 mg/kg,[10],42.6%
same,Activity,[11],49.6 10^-2mm
same,Activity,[12],Active
same,Activity,[13],20.8
same,inhibition in vivo at 100 mg/kg,[14],48.7%
same,Activity,[15],34.5 10^-2mm
same,Activity,[16],Non-toxic
same,inhibition in vivo at 50 mg/kg,[17],39.2%
same,Activity,[18],Non-toxic
same,inhibition in vivo at 50 mg/kg,[19],40.2%
same,inhibition in vivo at 100 mg/kg,[20],56.9%
same,Activity,[21],55.4 10^-2mm
same,Activity,[22],35.3 10^-2mm
same,inhibition in vivo at 25 mg/kg,[23],13.9%
same,inhibition in vivo at 200 mg/kg,[24],17.7%
same,inhibition in vivo at 200 mg/kg,[25],14.5%
same,inhibition in vivo at 50 mg/kg,[26],45.3%
same,Activity,[27],45.5 10^-2mm
same,inhibition in vivo at 100 mg/kg,[28],41.3%
same,Activity,[29],48.9 10^-2mm
same,Activity,[30],Active
same,Activity,[31],31 10^-2mm
same,Activity,[32],36.1 10^-2mm
same,Activity,[33],39.4 10^-2mm
same,inhibition in vivo at 50 mg/kg,[34],33.5%
same,inhibition in vivo at 200 mg/kg,[35],18.5%
same,Activity,[36],Active
same,Activity,[37],Non-toxic
same,Activity,[38],37.8
same,Activity,[39],57.9 10^-2mm
same,inhibition in vivo at 200 mg/kg,[40],18.9%
same,inhibition in vivo at 50 mg/kg,[41],59.5%
same,inhibition in vivo at 25 mg/kg,[42],16.5%
same,Activity,[43],Non-toxic
same,Activity,[44],27.2 10^-2mm
same,inhibition in vivo at 25 mg/kg,[45],15%
same,inhibition in vivo at 25 mg/kg,[46],10.6%
same,inhibition in vivo at 100 mg/kg,[47],39.3%
same,inhibition in vivo at 100 mg/kg,[48],39.8%
